Measured values from ChEMBL document CHEMBL4038305, “Benzoxaborole Antimalarial Agents. Part 5. Lead Optimization of Novel Amide Pyrazinyloxy Benzoxaboroles and Identification of a Preclinical Candidate” (J Med Chem, 2017).

Key:
Plasmodium berghei [1] = test: Antimalarial activity against Plasmodium berghei infected in Swiss Webster mouse assessed as mouse survival rate at 1 mg/kg administered once daily via oral gavage for 4 consecutive days beginning 1 hr after infection measured on day 8 post infection relative to control; format: functional
Summary of the method: (§1)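 Mice given an intraperitoneal injection of P. berghei-infected erythrocytes taken from a previously infected animal. Oral dosing once daily for 4 consecutive days, starting 1 h after infection. Vehicle: polyethylene glycol 300/propylene glycol/water (weight ratio 55/25/20). Percent survival recorded daily from day 4 to day 20. Chloroquine 30 mg/kg and vehicle-only groups served as controls.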

Plasmodium berghei [2] = test: Antimalarial activity against Plasmodium berghei infected in Swiss Webster mouse assessed as mouse survival rate at 3 mg/kg administered once daily via oral gavage for 4 consecutive days beginning 1 hr after infection measured on day 4 post infection relative to control; format: functional
Summary of the method: (§2)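 P. berghei-infected erythrocytes taken from a previously infected mouse were injected intraperitoneally. Oral dosing, once daily for 4 consecutive days, began 1 h after infection, in polyethylene glycol 300/propylene glycol/water (55/25/20 by weight). Chloroquine at 30 mg/kg was the positive control, with a vehicle-only group. Percent survival was recorded daily from day 4 to day 20.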

Plasmodium berghei [3] = test: Antimalarial activity against Plasmodium berghei infected in Swiss Webster mouse assessed as mouse survival rate at 3 mg/kg administered once daily via oral gavage for 4 consecutive days beginning 1 hr after infection measured on day 7 post infection relative to control; format: functional; summary of the method: as §2
Plasmodium berghei [4] = test: Antimalarial activity against Plasmodium berghei infected in Swiss Webster mouse assessed as mouse survival rate at 100 mg/kg administered once daily via oral gavage for 4 consecutive days beginning 1 hr after infection measured on day 19 post infection relative to control; format: functional; summary of the method: as §1
Plasmodium berghei [5] = test: Antimalarial activity against Plasmodium berghei infected in Swiss Webster mouse assessed as mouse survival rate at 11 mg/kg administered once daily via oral gavage for 4 consecutive days beginning 1 hr after infection measured on day 12 post infection relative to control; format: functional; summary of the method: as §1
Plasmodium falciparum [6] = test: Antimalarial activity against Plasmodium falciparum K1 infected in human erythrocytes assessed as reduction in [3H]-hypoxanthine incorporation preincubated for 24 hrs followed by [3H]-hypoxanthine addition measured after 24 hrs by scintillation counting method; format: functional, cell-based
Escherichia coli [7] = test: Genotoxicity in Escherichia coli WP2uvrA assessed as number of revertants per plate at 1.5 ug/plate in absence of rat liver S9 fraction by Ames test (reference value: 45 +/- 9); format: toxicity
Lymphocyte [8] = test: Genotoxicity in human lymphocytes assessed as replication index at 80 ug/mL after 3 hrs in presence of rat liver S9 fraction by micronucleus assay relative to control; format: toxicity, cell-based; details: s9, 3 h
Summary of the method: (§3)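 Human lymphocytes exposed for 3 h with or without rat liver S9, or 28 h without S9, with 1% DMSO as vehicle control. Replication index = (binucleated + 2 × multinucleated cells)/total cells. Cytotoxicity (%) = 100 − (RI treated/RI vehicle) × 100.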

Lymphocyte [9] = test: Genotoxicity in human lymphocytes assessed as replication index at 160 ug/mL after 28 hrs in absence of rat liver S9 fraction by micronucleus assay relative to control; format: toxicity, cell-based; summary of the method: as §3
[10] = Terminal half life in Beagle dog at 5 mg/kg, po via gavage by HPLC/MS analysis; format: ADME, organism-based, Canis lupus familiaris; details: in vivo, read-out: beta t1/2 (converted)
Summary of the method: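 Female CD-1 mice, male SD rats or beagle dogs given 5 mg/kg by iv injection or oral gavage. Formulation was PEG300/propylene glycol/water 55/25/20, pH 6. Blood samples analysed by HPLC–MS/MS; parameters include AUC0-inf extrapolated to infinity and terminal half-life.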

Plasmodium falciparum [11] = test: Antimalarial activity against Plasmodium falciparum T9/94 infected in human erythrocytes assessed as reduction in [3H]-hypoxanthine incorporation preincubated for 24 hrs followed by [3H]-hypoxanthine addition measured after 24 hrs by scintillation counting method; format: functional, cell-based
Salmonella typhimurium [12] = test: Genotoxicity in Salmonella typhimurium TA100 assessed as number of revertants per plate at 5 ug/plate in presence of rat liver S9 fraction by Ames test (reference value: 141 +/- 1); format: toxicity; details: salmonella enterica subsp. enterica serovar typhimurium
[13] = AUC (0 to infinity) in Beagle dog at 5 mg/kg, po via gavage by HPLC/MS analysis; format: ADME, organism-based, Canis lupus familiaris; parameters: dose 5 mg/kg, time infinity, route oral; details: in vivo
Salmonella typhimurium [14] = test: Genotoxicity in Salmonella typhimurium TA1535 assessed as number of revertants per plate at 50 ug/plate in presence of rat liver S9 fraction by Ames test (reference value: 10); format: toxicity; details: salmonella enterica subsp. enterica serovar typhimurium
Salmonella typhimurium [15] = test: Genotoxicity in Salmonella typhimurium TA1537 assessed as number of revertants per plate at 5 ug/plate in absence of rat liver S9 fraction by Ames test (reference value: 19 +/- 9); format: toxicity; details: salmonella enterica subsp. enterica serovar typhimurium
Salmonella typhimurium [16] = test: Genotoxicity in Salmonella typhimurium TA100 assessed as number of revertants per plate at 50 ug/plate in presence of rat liver S9 fraction by Ames test (reference value: 141 +/- 1); format: toxicity; details: salmonella enterica subsp. enterica serovar typhimurium
Plasmodium berghei [17] = test: Antimalarial activity against Plasmodium berghei infected in Swiss Webster mouse assessed as mouse survival rate at 3.7 mg/kg administered once daily via oral gavage for 4 consecutive days beginning 1 hr after infection measured on day 8 post infection relative to control; format: functional; summary of the method: as §2
Lymphocyte [18] = test: Genotoxicity in human lymphocytes assessed as increase in frequency of micronucleated cells at 355.15 ug/mL after 3 hrs in presence of rat liver S9 fraction by micronucleus assay (reference value: 0.63%); format: toxicity, cell-based; details: s9, 3 h
Plasmodium falciparum [19] = test: Antimalarial activity against intraerythrocytic stage of Plasmodium falciparum assessed as parasite reduction ratio at 30 times IC50 preincubated for 24 hrs followed by [3H]-hypoxanthine addition measured after 24 hrs by scintillation counting method; format: functional
Summary of the method: (§4)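 In vitro P. falciparum parasite reduction ratio assay run at 10×, 30× and 100× IC50. Derived parameters: lag phase (time to maximal killing), PRR (parasites killed per life cycle) and PCT99.9% (time to clear 99.9% of the initial parasite population).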

Escherichia coli [20] = test: Genotoxicity in Escherichia coli WP2uvrA assessed as number of revertants per plate at 50 ug/plate in presence of rat liver S9 fraction by Ames test (reference value: 42 +/- 6); format: toxicity
Rattus norvegicus [21] = test: Genotoxicity in rat assessed as micronucleated polychromatic erythrocytes in bone marrow at 2000 mg/kg administered via oral gavage measured after 48 hrs post dose by micronucleus assay (reference value: 0.10 +/- 0.01%); format: toxicity, organism-based; details: in vivo
Salmonella typhimurium [22] = test: Genotoxicity in Salmonella typhimurium TA100 assessed as number of revertants per plate at 15 ug/plate in absence of rat liver S9 fraction by Ames test (reference value: 154 +/- 9); format: toxicity; details: salmonella enterica subsp. enterica serovar typhimurium
Rattus norvegicus [23] = test: Genotoxicity in rat assessed as change in polychromatic erythrocytes in bone marrow at 500 mg/kg administered via oral gavage measured after 24 hrs post dose by micronucleus assay relative to control; format: toxicity, organism-based; details: in vivo
[24] = Terminal half life in Sprague-Dawley rat at 5 mg/kg, po via gavage by HPLC/MS analysis; format: ADME, organism-based; details: in vivo, read-out: beta t1/2 (converted)
Salmonella typhimurium [25] = test: Genotoxicity in Salmonella typhimurium TA1535 assessed as number of revertants per plate at 1.5 ug/plate in presence of rat liver S9 fraction by Ames test (reference value: 10); format: toxicity; details: salmonella enterica subsp. enterica serovar typhimurium
Lymphocyte [26] = test: Genotoxicity in human lymphocytes assessed as increase in frequency of micronucleated cells at 355.15 ug/mL after 3 hrs in absence of rat liver S9 fraction by micronucleus assay (reference value: 0.99%); format: toxicity, cell-based
Plasmodium falciparum [27] = test: Antimalarial activity against intraerythrocytic stage of Plasmodium falciparum assessed as time required for maximal killing effect at 100 times IC50 preincubated for 24 hrs followed by [3H]-hypoxanthine addition measured after 24 hrs by scintillation counting method; format: functional; summary of the method: as §4

Cc1c(Oc2cnc(C(=O)NC(C)CO)cn2)ccc2c1B(O)OC2 (configuration not stated)
survival at 1 mg/kg (Plasmodium berghei [1]): 0% | survival at 3 mg/kg (Plasmodium berghei [2]): 100% | survival at 3 mg/kg (Plasmodium berghei [3]): 60%

Cc1c(Oc2cnc(C(=O)N3CC(O)(C(C)C)C3)cn2)ccc2c1B(O)OC2
survival at 100 mg/kg (Plasmodium berghei [4]): 80% | survival at 11 mg/kg (Plasmodium berghei [5]): 20%

Cc1c(Oc2cnc(C(=O)N3CC(C)(O)C3)cn2)ccc2c1B(O)OC2
IC50 (Plasmodium falciparum [6]): 0.062 µM | Activity (Escherichia coli [7]): 40 | Activity (Lymphocyte [8]): 1% | Activity (Lymphocyte [9]): 13% | half-life [10]: 9.5 h | IC50 (Plasmodium falciparum [11]): 0.054 µM | Activity (Salmonella typhimurium [12]): 128 | AUC(0-inf) [13]: 214 µg·h/mL | Activity (Salmonella typhimurium [14]): 11 | Activity (Salmonella typhimurium [15]): 15 | Activity (Salmonella typhimurium [16]): 136 | survival at 3.7 mg/kg (Plasmodium berghei [17]): 0% | Activity (Lymphocyte [18]): 0.73% | log(ratio) (Plasmodium falciparum [19]): 4.9 | Activity (Escherichia coli [20]): 44 | Activity (Rattus norvegicus [21]): 0.1% | Activity (Salmonella typhimurium [22]): 126 | Activity (Rattus norvegicus [23]): -4% | half-life [24]: 5.2 h | Activity (Salmonella typhimurium [25]): 9 | Activity (Lymphocyte [26]): 0.85% | Time (Plasmodium falciparum [27]): 0 h
